Source: PubChem BioAssay
Rows were chosen to be rich in hits. Some 1.6% of all compounds tested hit in one or more screens of this group.
UBC13 polyUb: blocks human UBC13 polyubiquitin chain formation; TR-FRET; inhibition, % at 20 µM; AID 485273; hit rate 0.47% among 330,000; in the data active = inhibition above about 45%, passing the limit was not always enough
Target sequence (P61088 whole entry, looked up): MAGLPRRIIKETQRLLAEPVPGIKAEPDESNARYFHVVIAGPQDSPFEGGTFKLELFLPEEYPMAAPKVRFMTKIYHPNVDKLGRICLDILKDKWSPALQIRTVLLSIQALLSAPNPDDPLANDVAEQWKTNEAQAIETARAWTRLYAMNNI
RAD52 inh: blocks human RAD52 DNA annealing; recombinant RAD52 DNA annealing, FRET fluorescence; inhibition, % at 18.7 µM; hit rate 0.46% among 360,000;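 active = every replicate showing at least 50% inhibition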
FID counter: counter-screen for HCV NS3 helicase inhibitors: DNA intercalator displacement. DNA fluorescent intercalator displacement, fluorescence. inhibition, % at 7.9 µM. hit rate 0.17% among 290,000. AID 1845; in the data active = inhibition above about 37%;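 also: 0% = vehicle and 100% = reference compound; higher means more ethidium bromide displaced from hairpin DNA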
RAD54 inh: blocks human RAD54 Holliday junction branch migration; FAM/BHQ fluorescence; inhibition, % at 10.4 µM; hit rate 0.14% among 360,000; AID 602329;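 active = mean normalized replicate activity at least 40 and at least half of replicates scoring 40 or more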;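 also: 0% = median of neutral control wells and 100% = median of positive control wells; inhibitors cause a drop in the FAM fluorescence signal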
Neddylation inh: cullin neddylation inhibition | hit rate 0.58% among 360,000 | calls only at 25 µM | TR-FRET cullin neddylation, biochemical; in the data active = inhibition above about 36%
Apaf1 inhib: inhibitors of human Apaf-1 apoptosome; O14727; reconstituted apoptosome caspase-3 activity, DEVD-Rh110 fluorescence; inhibition, % at 20 µM; hit rate 0.71% among 330,000; AID 489030; active = inhibition of at least 40% at 20 µM;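 also: plate controls were DMSO wells for no effect and DEVD-CHO caspase inhibitor wells for full effect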
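Material: reconstituted apoptosome with Apaf-1, cytochrome c, caspase-9, procaspase-3, dATP; medium: pH 7.5 Hepes buffer with CHAPS, BSA, DTT; also added: cytochrome c and DEVD-Rh110 substrate; timing: 30 min plus 50 min, RT; signal: Rh110 fluorescence intensity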
Casp3 counter: inhibits human caspase-3 in UBC13 counter-screen; shares compounds with UBC13 polyUb; Recombinant caspase-3, Caspase-Glo 3/7 luminescence, 60 min; inhibition, % at 20 µM; hit rate 4% among 1,400;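 active = mean inhibition across replicates above about 26%, limit read from the data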;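 also: plate controls were DMSO with caspase-3 for no effect and DMSO wells lacking enzyme for full effect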
Target sequence (P42574 whole entry, looked up): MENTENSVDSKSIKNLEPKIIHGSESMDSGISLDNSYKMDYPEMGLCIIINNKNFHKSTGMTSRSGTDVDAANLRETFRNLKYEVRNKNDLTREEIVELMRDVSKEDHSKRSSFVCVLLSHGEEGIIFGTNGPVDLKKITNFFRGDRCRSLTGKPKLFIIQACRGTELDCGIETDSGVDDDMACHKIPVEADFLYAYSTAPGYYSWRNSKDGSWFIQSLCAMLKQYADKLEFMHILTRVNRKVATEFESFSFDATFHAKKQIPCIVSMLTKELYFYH
UBC13 confirm: confirmation of human UBC13 polyubiquitin inhibitors; inhibition, % at 10 µM; AID 488859; UBC13 polyubiquitination, TR-FRET, biochemical; shares compounds with UBC13 polyUb; hit rate 68% among 1,400; in the data active = inhibition above about 45%
Apaf-1 inh conf2: confirmation of Apaf-1 inhibitors. shares compounds with Apaf1 inhib. reconstituted apoptosome, caspase-3 DEVD-Rh110 fluorescence. inhibition, % at 20 µM. hit rate 25% among 1,800. AID 504614;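 active = mean inhibition of at least 40% at 20 µM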;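 also: plate controls were DMSO wells for no effect and DEVD-CHO caspase inhibitor control wells for full effect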
Rh110 interf inh: interferes with Rh110 fluorescence, flagging false Apaf-1 inhibitors. Rh110 fluorescence interference, quenched caspase reaction. activation (fluorescence interference), % at 20 µM. 1,800 tested, under 10 active. shares compounds with Apaf1 inhib. AID 504615;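 active = signal rise of 40% or more at 20 µM, treated as a fluorescence artifact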
Fluor interf inh: shows fluorescence interference in the Apaf-1 inhibitor assay format. AID 588538. shares compounds with Apaf1 inhib. 460 tested, under 10 active. IC50, µM. fluorescence interference counterscreen, Apaf-1 assay format; call rule not given here
* = called active by the depositor; i = inactive; . = not tested or not shown.

SMILES	UBC13 polyUb	RAD52 inh	FID counter	RAD54 inh	Neddylation inh	Apaf1 inhib	Casp3 counter	UBC13 confirm	Apaf-1 inh conf2	Rh110 interf inh	others
CCCn1nc(C(=O)Nc2ccc(N3CCOCC3)cc2)c2ccccc2c1=O	-5	-9	.	6	i	5	.	.	.	.
C#CCOCCOCCOCCNc1nc(N2CCN(C(=O)[C@H](Cc3cc4ccccc4[nH]3)n3cc([C@@H](N)C(C)CC)nn3)CC2)nc(N2CCN(C(=O)[C@H](Cc3cc4ccccc4[nH]3)n3cc([C@@H](N)Cc4ccc(O)cc4)nn3)CC2)n1 (stereo not given in full)	124*	.	41*	.	.	60*	-2	119*	.	.
C[C@H]1CN([C@@H](C)CO)C(=O)c2cc(NC(=O)CCCCCC(=O)Nc3ccccc3N)ccc2O[C@H]1CN(C)S(=O)(=O)c1ccccc1	.	-19	.	.	.	.	.	.	.	.
O=C(Cc1cc(=O)[nH][nH]1)N/N=C/c1c(F)cccc1Cl	-9	-3	-15	.	i	25	.	.	.	.
O=C(O)c1cc(N2CCOCC2)nc2ccccc12	5	-8	4	-12	.	-3	.	.	.	.
CCC(C)[C@H](N)c1cn([C@@H](Cc2ccc(O)cc2)C(=O)N2CCNCC2)nn1 (stereo not given in full)	6	4	11	2	i	5	.	.	.	.
C#CCOCCOCCOCCNc1nc(N2CCN(C(=O)[C@H](Cc3cc4ccccc4[nH]3)n3cc([C@@H](N)CC(C)C)nn3)CC2)nc(N2CCN(C(=O)[C@H](Cc3cc4ccccc4[nH]3)n3cc([C@@H](N)CC(C)C)nn3)CC2)n1	106*	.	64*	-4	i	71*	-1	105*	25	20
Cn1c(-c2c(N)n(CCCc3ccccc3)c3nc4ccccc4nc23)nc2ccccc21	.	-16	-2	7	.	.	.	.	.	.
Oc1ccc(C=Nc2cccc3ccccc23)c(O)c1	-61	-11	-6	-3	i	81*	.	.	18	13
Cc1noc(C)c1NC(=O)Nc1cccc2c1O[C@@H](CN(C)C(=O)NC(C)C)[C@H](C)CN([C@@H](C)CO)C2=O	.	-6	.	1	.	.	.	.	.	.
C[C@@H]1CN([C@H](C)CO)C(=O)c2cccc(NS(=O)(=O)c3cn(C)cn3)c2O[C@@H]1CN(C)Cc1ccc(C(=O)Nc2ccccc2N)cc1	.	8	.	.	.	.	.	.	.	.
Cc1cccc(N2C(=O)c3ccc(C(=O)Nc4ccccn4)cc3C2=O)c1	-4	-7	-21	-2	i	6	.	.	.	.
CC=Cc1ccc2n(c1=O)C[C@H]1[C@H](CO)[C@@H](C(=O)NCCc3ccccc3)N(C(=O)CC)[C@@H]21 (mixture of isomers)	.	-4	.	-2	.	.	.	.	.	.
C#CCn1c2ccccc2c2nc3ccccc3nc21	14	-10	-5	.	i	4	.	.	.	.
Cc1cc(C)cc(OCC(=O)Nc2ccc(N3CCCC3)cc2)c1	18	.	0	23	i	41*	.	.	21	7
C#CCOCCOCCOCCNc1nc(N2CCN(C(=O)CCCCCCCCCCNC(=O)[C@@H](CCC(=O)O)n3cc(CCCCCN)nn3)CC2)nc(N2CCN(C(=O)CCCCCCCCCCNC(=O)[C@@H](CCC(=O)O)n3cc(CCCCCN)nn3)CC2)n1	45*	-21	.	-38	i	36	2	36	.	.
CC(=O)N(/N=C1\Sc2ccccc2C1=O)c1cccc(C)c1	-53	.	-11	1	i	86*	.	.	85*	5	Fluor interf inh=>100
Cc1cc(C)c2sc(N(CCN(C)C)C(=O)CCS(=O)(=O)c3ccccc3)nc2c1	-1	-1	30	6	i	53*	.	.	7	7
CNC[C@@H](C)NC[C@@H](Cc1ccccc1)NCCc1ccccc1	6	-12	17	-13	i	1	.	.	.	.
COc1ccc(S(=O)(=O)Nc2ccc3c(c2)C(=O)N([C@H](C)CO)C[C@H](C)[C@@H](CN(C)CC2CC2)OCCCC[C@@H](C)O3)cc1	.	10	.	4	.	.	.	.	.	.
O=C1CNC[C@H]2[C@H](c3ccc(C4=CCCC4)cc3)[C@H](CO)N12	.	-29	.	.	.	.	.	.	.	.
C#CCOCCOCCOCCNc1nc(N2CCN(C(=O)CCCCCCCCCCNC(=O)[C@H](CCCCN)n3cc(CCO)nn3)CC2)nc(N2CCN(C(=O)CCCCCCCCCCNC(=O)[C@@H]([C@H](C)O)n3cc(C)nn3)CC2)n1	121*	.	.	-23	i	59*	2	122*	31	6
CCC(=O)N(C)/C=C1\Sc2ccccc2C1=O	1	.	9	.	i	-6	.	.	.	.
Cc1ccc(S(=O)(=O)Nc2cccc3c2O[C@H](CN(C)S(=O)(=O)c2ccc(C)cc2)[C@@H](C)CN([C@H](C)CO)C3=O)cc1	.	-5	.	-4	.	.	.	.	.	.
CCc1ccc(OCC(O)CN2CCC(CN3C(=O)c4cccc5cccc(c45)C3=O)CC2)cc1 (stereo not given)	61*	.	9	.	i	42*	4	65*	13	-10
CCN(CC)CCNC(=O)c1ccc(NC(=O)c2cn(-c3ccc(F)cc3)nc2-c2cccc(OC)c2)cc1	92*	2	33	-2	i	45*	-2	115*	22	7
C#CCOCCOCCOCCNc1nc(N2CCN(C(=O)[C@H](Cc3ccc(O)cc3)n3cc([C@@H](N)C(C)CC)nn3)CC2)nc(N2CCN(C(=O)[C@H](Cc3cc4ccccc4[nH]3)n3cc([C@@H](N)CC(C)C)nn3)CC2)n1 (stereo not given in full)	76*	-40	60*	.	.	47*	-4	56*	1	3
CC1CCc2c(sc(NC(=O)c3ccccc3C(=O)O)c2C#N)C1 (stereo not given)	-9	-4	-15	.	i	6	.	.	.	.
